# Source: ChEMBL document CHEMBL3758120, “Synthesis and Mechanism Studies of 1,3-Benzoazolyl Substituted Pyrrolo[2,3-b]pyrazine Derivatives as Nonintercalative Topoisomerase II Catalytic Inhibitors” (J Med Chem, 2016)
# Calls of active or inactive are those of the source. The rule behind the calls is not given here.
# Assays:
# [1] = tested on: HeLa; test: Antiproliferative activity against human HeLa cells after 48 hrs by MTT assay; format: functional, cell-based
# Outline: (§1)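 Cells seeded at 5000 per well and left overnight, then exposed to increasing concentrations (0-50 μM) for 48 h. […] HL-60/MX2 is a mitoxantrone-selected HL-60 derivative with reduced Topo IIα/β.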
# [2] = tested on: HL-60; test: Induction of apoptosis in human HL60 cells assessed as early apoptotic cells at 0.25 uM after 24 hrs by annexin V-FITC/propidium iodide staining-based flow cytometric analysis (reference value: 0.5%); format: functional
# Outline: (§2)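 HL-60 cells at 5.0 × 10^5 cells/ml treated for 12 h (0.5–2 μM) or 24 h (0.25–1 μM), washed twice in cold PBS, resuspended in binding buffer, stained with annexin V-FITC and propidium iodide for 15 min in the dark, analysed by flow cytometry within 1 h; quadrants define live, early and late apoptotic cells. Three repeats.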
# [3] = tested on: HL-60; test: Induction of apoptosis in human HL60 cells assessed as late apoptotic cells at 0.5 uM after 12 hrs by annexin V-FITC/propidium iodide staining-based flow cytometric analysis (reference value: 0.17 to 0.18%); format: functional; outline: as §2
# [4] = tested on: HL-60; test: Induction of apoptosis in human HL60 cells assessed as late apoptotic cells at 1 uM after 12 hrs by annexin V-FITC/propidium iodide staining-based flow cytometric analysis (reference value: 0.17 to 0.18%); format: functional; outline: as §2
# [5] = tested on: K562; test: Antiproliferative activity against human K562 cells after 48 hrs by MTT assay; format: functional, cell-based; details: K562, 48 h; outline: as §1
# [6] = molecular target: T1, DNA topoisomerase 1 (Homo sapiens) (UniProt P11387); test: Inhibition of recombinant human topoisomerase 1-mediated relaxation of supercoiled pBR322 DNA at 50 uM incubated for 30 mins by agarose gel electrophoresis
# T1 sequence (whole entry): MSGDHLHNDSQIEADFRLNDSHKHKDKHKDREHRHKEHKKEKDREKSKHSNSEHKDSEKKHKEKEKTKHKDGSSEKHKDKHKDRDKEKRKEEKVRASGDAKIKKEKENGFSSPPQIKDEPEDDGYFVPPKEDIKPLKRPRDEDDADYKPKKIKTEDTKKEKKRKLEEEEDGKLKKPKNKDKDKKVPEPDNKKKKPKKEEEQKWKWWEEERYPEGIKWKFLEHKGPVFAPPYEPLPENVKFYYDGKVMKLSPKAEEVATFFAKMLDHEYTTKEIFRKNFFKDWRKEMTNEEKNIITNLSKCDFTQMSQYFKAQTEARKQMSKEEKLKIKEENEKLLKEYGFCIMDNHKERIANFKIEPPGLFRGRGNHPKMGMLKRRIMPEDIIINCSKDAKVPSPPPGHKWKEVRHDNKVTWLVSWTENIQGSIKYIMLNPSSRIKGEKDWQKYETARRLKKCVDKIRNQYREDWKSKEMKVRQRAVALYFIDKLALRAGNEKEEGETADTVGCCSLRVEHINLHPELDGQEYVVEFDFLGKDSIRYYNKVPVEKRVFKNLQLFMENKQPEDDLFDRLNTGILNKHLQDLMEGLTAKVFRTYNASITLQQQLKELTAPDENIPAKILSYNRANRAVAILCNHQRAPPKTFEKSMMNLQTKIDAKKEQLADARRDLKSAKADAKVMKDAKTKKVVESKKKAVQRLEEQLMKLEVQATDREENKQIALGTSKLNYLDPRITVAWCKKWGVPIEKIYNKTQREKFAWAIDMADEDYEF
# Outline: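 Supercoiled pBR322 relaxed by Topo I with compound, incubated 30 min at 37 °C, stopped with 1% SDS dye, run on 1% agarose 1 h at 90 V in TAE, stained and imaged under UV; camptothecin as reference.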
# [7] = tested on: HL-60; test: Induction of apoptosis in human HL60 cells assessed as dead cells at 1 uM after 24 hrs by annexin V-FITC/propidium iodide staining-based flow cytometric analysis (reference value: 0.12%); format: functional
# [8] = tested on: HL-60; test: Induction of apoptosis in human HL60 cells assessed as dead cells at 0.5 uM after 12 hrs by annexin V-FITC/propidium iodide staining-based flow cytometric analysis (reference value: 0.12 to 0.15%); format: functional
# [9] = tested on: HL-60; test: Resistance index, ratio of IC50 for human HL60/MX2 cells to IC50 for HL60 cells; format: functional
# Outline: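 Resistance index calculated as MTT-derived IC50 (48 h exposure, 0-50 μM, A570 readout) in HL-60/MX2 divided by IC50 in parental HL-60.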
# [10] = tested on: HL-60; test: Induction of apoptosis in human HL60 cells assessed as dead cells at 2 uM after 12 hrs by annexin V-FITC/propidium iodide staining-based flow cytometric analysis (reference value: 0.12 to 0.15%); format: functional
# [11] = molecular target: T2, DNA topoisomerase 2-alpha (Homo sapiens, UniProt P11388); test: Inhibition of purified human topoisomerase 2 using supercoiled pBR322 DNA as substrate assessed as linear DNA formation at 20 uM incubated for 6 mins by agarose gel electrophoresis
# T2 sequence (P11388 whole entry): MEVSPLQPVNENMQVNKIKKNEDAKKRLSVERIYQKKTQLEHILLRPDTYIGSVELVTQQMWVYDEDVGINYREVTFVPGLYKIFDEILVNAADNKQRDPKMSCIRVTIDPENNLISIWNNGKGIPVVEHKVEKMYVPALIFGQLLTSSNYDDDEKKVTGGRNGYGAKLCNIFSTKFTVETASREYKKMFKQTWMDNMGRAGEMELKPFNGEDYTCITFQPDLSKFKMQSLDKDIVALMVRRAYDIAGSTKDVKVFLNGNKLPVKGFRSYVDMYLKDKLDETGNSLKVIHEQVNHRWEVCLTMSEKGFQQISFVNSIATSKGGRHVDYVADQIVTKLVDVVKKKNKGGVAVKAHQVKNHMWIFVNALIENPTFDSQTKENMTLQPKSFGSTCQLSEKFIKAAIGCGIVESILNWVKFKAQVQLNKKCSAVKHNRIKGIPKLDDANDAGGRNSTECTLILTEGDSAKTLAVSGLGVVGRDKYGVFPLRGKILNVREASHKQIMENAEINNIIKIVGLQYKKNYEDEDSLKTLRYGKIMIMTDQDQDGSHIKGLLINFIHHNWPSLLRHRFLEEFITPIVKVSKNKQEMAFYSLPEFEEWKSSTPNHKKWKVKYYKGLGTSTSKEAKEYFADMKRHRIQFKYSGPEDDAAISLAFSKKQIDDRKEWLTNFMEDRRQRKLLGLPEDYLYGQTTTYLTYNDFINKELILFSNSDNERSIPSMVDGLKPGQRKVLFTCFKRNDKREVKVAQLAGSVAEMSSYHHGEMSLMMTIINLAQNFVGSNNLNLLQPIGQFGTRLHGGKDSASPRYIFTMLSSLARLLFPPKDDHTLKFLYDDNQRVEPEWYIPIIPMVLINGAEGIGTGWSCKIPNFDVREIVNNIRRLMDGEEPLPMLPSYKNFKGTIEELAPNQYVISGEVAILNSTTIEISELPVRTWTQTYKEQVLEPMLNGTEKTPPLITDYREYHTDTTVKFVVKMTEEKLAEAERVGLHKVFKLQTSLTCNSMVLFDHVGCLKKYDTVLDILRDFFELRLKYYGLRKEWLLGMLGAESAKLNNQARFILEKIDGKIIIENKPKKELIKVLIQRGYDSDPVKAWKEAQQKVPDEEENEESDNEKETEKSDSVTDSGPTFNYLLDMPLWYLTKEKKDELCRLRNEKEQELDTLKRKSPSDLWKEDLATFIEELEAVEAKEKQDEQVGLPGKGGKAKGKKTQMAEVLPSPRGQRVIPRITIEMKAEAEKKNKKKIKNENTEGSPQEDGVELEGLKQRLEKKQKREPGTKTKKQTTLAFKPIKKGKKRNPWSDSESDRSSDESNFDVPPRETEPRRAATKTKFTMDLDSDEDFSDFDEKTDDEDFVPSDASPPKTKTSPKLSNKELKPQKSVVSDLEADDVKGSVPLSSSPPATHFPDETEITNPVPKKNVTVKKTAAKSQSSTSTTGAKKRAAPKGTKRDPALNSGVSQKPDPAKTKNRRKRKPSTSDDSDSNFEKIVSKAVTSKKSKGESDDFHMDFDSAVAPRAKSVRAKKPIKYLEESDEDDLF
# Outline: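 Human Topo II (6 units) with 0.1 μg supercoiled pBR322 in 50 mM Tris-HCl pH 8.0, 150 mM NaCl, 10 mM MgCl2, 2 mM ATP, 0.5 mM DTT, 30 μg/ml BSA; compounds at 20 μM, etoposide 100 μM. After 6 min at 37 °C, complexes trapped with SDS then EDTA, proteinase K 30 min at 45 °C, heated 72 °C 2 min, run on 1% agarose; linear DNA scored. Antagonism tested by compound pretreatment before etoposide.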
# [12] = Antiproliferative activity against human HL60/MX2 cells after 48 hrs by MTT assay; format: functional, cell-based; details: HL60/MX2, 48 h; outline: as §1
# [13] = tested on: HL-60; test: Induction of apoptosis in human HL60 cells assessed as viable cells at 0.5 uM after 24 hrs by annexin V-FITC/propidium iodide staining-based flow cytometric analysis (reference value: 97.75%); format: functional; details: HL-60, 24 h, read-out: Activity; outline: as §2
# [14] = tested on: HL-60; test: Induction of apoptosis in human HL60 cells assessed as dead cells at 0.25 uM after 24 hrs by annexin V-FITC/propidium iodide staining-based flow cytometric analysis (reference value: 0.12%); format: functional
# [15] = molecular target: T2, DNA topoisomerase 2-alpha; test: Inhibition of purified human topoisomerase 2-mediated relaxation of supercoiled pBR322 DNA at 20 uM incubated for 30 mins by agarose gel electrophoresis
# Outline: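 Reactions contained 0.2 μg supercoiled pBR322 in 50 mM Tris-HCl pH 8.0, 150 mM NaCl, 10 mM MgCl2, 0.5 mM DTT, 30 μg/ml BSA, normally 2 mM ATP (1, 2 or 4 mM in ATP-competition runs). Started with 1 U human Topo II, 30 min at 37 °C, stopped with sarcosyl buffer, run on 1% agarose 1.5 h at 75 V, gel-stained and imaged under UV.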
# [16] = tested on: HL-60; test: Induction of apoptosis in human HL60 cells assessed as late apoptotic cells at 0.5 uM after 24 hrs by annexin V-FITC/propidium iodide staining-based flow cytometric analysis (reference value: 1.64%); format: functional; outline: as §2
# [17] = tested on: HL-60; test: Induction of apoptosis in human HL60 cells assessed as late apoptotic cells at 1 uM after 24 hrs by annexin V-FITC/propidium iodide staining-based flow cytometric analysis (reference value: 1.64%); format: functional; outline: as §2
# [18] = tested on: HL-60; test: Induction of apoptosis in human HL60 cells assessed as early apoptotic cells at 1 uM after 12 hrs by annexin V-FITC/propidium iodide staining-based flow cytometric analysis (reference value: 0.38 to 0.55%); format: functional; outline: as §2
SMILES,IC50 [1],Activity [2],Activity [3],Activity [4],IC50 [5],inhibition [6],Activity [7],Activity [8],Ratio IC50 [9],Activity [10],inhibition [11],IC50 [12],viability at 0.5 µM [13],Activity [14],inhibition [15],Activity [16],Activity [17],Activity [18]
CCN(CC)CCCCn1c(N)c(-c2nc3ccccc3[nH]2)c2nc(C#N)c(C#N)nc21,10100 nM,0.35%,0.21%,1.19%,1440 nM,inactive,12.63%,0.1%,3.3,1.36%,inactive,1550 nM,78.7%,0.07%,Active,17.65%,45.05%,1.39%
CN(C)CCCCn1c(N)c(-c2nc3ccccc3[nH]2)c2nc(C#N)c(C#N)nc21,11200 nM,0.54%,0.21%,0.39%,1430 nM,inactive,8.31%,0.05%,4.1,1.96%,inactive,1780 nM,13.9%,0.03%,Active,79.38%,90.51%,0.82%
